Source: PubChem BioAssay (several laboratories)
Hits are enriched below; roughly 5.9% of the tested compounds scored in any of these assays.
Cav32 inh = Cav3.2 calcium influx blockers – cell-based, Fluo-4 calcium fluorescence, FDSS, MLSMR library, primary screen | Voltage-dependent T-type calcium channel subunit alpha-1H (Homo sapiens), O95180 | Cav3.2-expressing cells; hits give low values | B-score at 10 µM | hit rate 4% among 100,000 | AID 449739, 2010;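 active = single-dose well whose peak fluorescence ratio is a statistical outlier from its plate by either plate-standardised score or position-corrected B-score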
Measles CPE = compounds protecting cells from measles virus cytopathic effect, primary screen, measles RdRp inhibitor project, single point, MLSMR library, absorbance. Measles virus-infected cells, CPE protection. protection (pct of control), % at 4 µM. hit rate 1.5% among 140,000. AID 841, 2007; in the data active = protection mostly above about 24%, no sharp cut-off; inactive = mostly below about 26%
PTK2B oligo ant = antagonists of Pyk2 self-association, primary screen, Q293 cells, FERM NanoBiT luminescence, HTS. hits give low values. hit rate 0.83% among 99,000. AID 1347419, 2020. Protein-tyrosine kinase 2-beta (Homo sapiens), Q14289. z-score (the deposit names both 25 µM and 10 µM);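 active = Z-score of -3 or lower, scaled per plate to the spread of control and sample wells; inactive = z-score above -3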;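 also: negative z-score means lost luminescence so less FERM oligomerization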
Phagocytosis inh = inhibitors of macrophage phagocytosis, primary screen, imaging, J774A.1 cells, IgG beads | J774A.1 macrophage IgG-bead phagocytosis | inhibition, % at 5 µM | hit rate 0.07% among 110,000 | AID 1029, 2008;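 active = inhibition above the mean of the plate negative controls plus 5 SD, cut at about 13% in these data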;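 also: phagocytic index as fraction of beads internalized from green versus red external bead signal; plate controls were DMSO negative control for no effect and cytochalasin-D positive control for full effect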
hDAT+cocaine = changed hDAT dopamine uptake under cocaine IC80, either direction, primary screen, cocaine antagonist project, cell-based, LLC-PK1 hDAT, [14C]-dopamine uptake, MLSMR. B-score at 10 µM. hit rate 1.3% among 110,000. Sodium-dependent dopamine transporter (Homo sapiens), Q01959. LLC-PK1 hDAT cells, [14C]-dopamine uptake with cocaine IC80; actives deviate in either direction;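 active = Z score or B-score, a plate-position-corrected score, falls beyond the plate's 99.7% confidence bounds, in either direction; inactive = both scores lie inside the 99.7% bounds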;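 also: scored against the spread of the other compound wells on the same plate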
Target sequence (Q01959 whole entry, looked up): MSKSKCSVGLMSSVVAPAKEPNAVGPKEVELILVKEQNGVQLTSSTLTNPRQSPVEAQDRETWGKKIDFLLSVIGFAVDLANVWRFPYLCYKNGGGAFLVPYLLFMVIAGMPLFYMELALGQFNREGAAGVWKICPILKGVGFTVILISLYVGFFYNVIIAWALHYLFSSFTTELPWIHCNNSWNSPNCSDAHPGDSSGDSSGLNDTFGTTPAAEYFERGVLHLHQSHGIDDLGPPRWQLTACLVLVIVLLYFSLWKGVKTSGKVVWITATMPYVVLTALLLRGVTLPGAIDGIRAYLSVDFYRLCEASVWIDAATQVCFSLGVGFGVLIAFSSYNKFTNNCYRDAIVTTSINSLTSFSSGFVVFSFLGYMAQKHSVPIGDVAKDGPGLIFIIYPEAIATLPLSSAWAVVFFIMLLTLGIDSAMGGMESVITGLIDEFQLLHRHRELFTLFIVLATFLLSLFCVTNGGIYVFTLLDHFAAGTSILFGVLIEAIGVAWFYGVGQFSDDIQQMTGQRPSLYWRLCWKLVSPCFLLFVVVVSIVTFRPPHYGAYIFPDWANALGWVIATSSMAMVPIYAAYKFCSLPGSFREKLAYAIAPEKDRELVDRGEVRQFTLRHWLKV
Rev-RRE block = HIV-1 Rev-RRE binding inhibitors, primary screen, biochemical, FRET, protein-RNA interaction | Rev peptide-RRE RNA binding | hit rate 0.79% among 97,000 | AID 704, 2007 | P05866 | inhibition, % at 8 µM;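 active = inhibition above the screen-wide mean plus 3 SD, cut at about 35% in these data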;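 also: 0% = median DMSO wells and 100% = median Neomycin B control wells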
Target sequence (P05866 whole entry, looked up): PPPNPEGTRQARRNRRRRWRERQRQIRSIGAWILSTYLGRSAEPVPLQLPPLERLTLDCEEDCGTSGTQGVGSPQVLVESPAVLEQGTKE
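Test system: Cy5-tagged RRE RNA duplex with fluorescein-tagged Rev peptide; Probe or stimulus: labelled Rev peptide; Schedule: 5 min preincubation and 15 min binding, 25 °C; Signal: FRET fluorescence readout; Evaluation: % inhibition from 671/540 nm acceptor-to-donor ratio, scaled between controls; Control set: DMSO and neomycin B.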
Starred values were filed as active, the others as inactive; [ ] = another dose, or the depositor's remark.

What do the screens show for `Cc1ccccc1C(=O)N1CCc2cc(-c3nc(NC(=O)Cc4ccc5c(c4)OCO5)sc3C)ccc21`?
Measles CPE: 62*; PTK2B oligo ant: -0.37; Phagocytosis inh: 9

How did COc1ccc(-n2c(Cc3cccn3C)nnc2SCC(=O)Nc2ccccc2OC)cc1 do in these assays?
Cav32 inh: -2.7*; Measles CPE: 16; Phagocytosis inh: 0; hDAT+cocaine: 0.88

Results for CSc1ccc(C2NC(=O)c3c(sc4c3CCN(C)C4)N2)cc1 (configuration not stated) ?
Measles CPE: 19; Phagocytosis inh: 0; Rev-RRE block: 84*

Results for CCOc1cc(C)c(-c2onc(C(F)(F)F)c2-c2csc(C)n2)c(O)c1 ?
Cav32 inh: -2.8; Measles CPE: 45*; PTK2B oligo ant: -2.2; Phagocytosis inh: -1; hDAT+cocaine: 0.29; Rev-RRE block: 5

Results for N#CC1=C(N)SC(N)=C(C#N)C1c1ccoc1 ?
Cav32 inh: -0.85; Measles CPE: 6; Phagocytosis inh: 3; hDAT+cocaine: 0.02; Rev-RRE block: 86*[fluorescence artefact?]

What do the screens show for `COc1ccc(-c2nnc(NC(=O)c3cc(Cl)ccc3Cl)o2)cc1`?
Cav32 inh: -5.2*; Measles CPE: 8; Phagocytosis inh: 0; hDAT+cocaine: 1.7; Rev-RRE block: 0

Results for Cc1nc(SCC(=O)c2ccc(Cl)cc2)c([N+](=O)[O-])[nH]1 ?
Cav32 inh: 0.12; Measles CPE: 7; PTK2B oligo ant: 0.59; Phagocytosis inh: -1; hDAT+cocaine: 0.25; Rev-RRE block: 6

Results for NCCCC[C@H]1CNC(=O)C(=O)N1CCc1cccc2ccccc12 ?
Cav32 inh: 0.0058; hDAT+cocaine: -0.46

Results for O=C(CCCCCNc1nc(=S)[nH]c2ccccc12)N1CCN(c2ccccn2)CC1 ?
Cav32 inh: 0.75; Measles CPE: 7; PTK2B oligo ant: -2.8; Phagocytosis inh: -2; hDAT+cocaine: 2.8*; Rev-RRE block: -6

How did O=C(NCC(c1ccco1)N1CCN(c2ccc(F)cc2)CC1)OCc1ccccc1 (configuration not stated) do in these assays?
Measles CPE: 2; PTK2B oligo ant: -3*

What do the screens show for `Cc1cc(C)cc(C(=O)N2CC(C)OC(C)C2)c1` (configuration not stated)?
Cav32 inh: 0.64; Measles CPE: 16; PTK2B oligo ant: 0.25; Phagocytosis inh: 0; hDAT+cocaine: 1.3; Rev-RRE block: 5

Results for O=C(CSCc1ccc(F)cc1)Nc1ccc(F)cc1 ?
Measles CPE: 6

What do the screens show for `CCCCNC(=O)COc1ccccc1C(=O)c1cc(C#N)c(=O)n(CCOC)c1`?
Measles CPE: 42*; PTK2B oligo ant: 0.23

How did CCC(C)(C)n1nnnc1C(c1ccc(C)cc1)N(Cc1ccco1)Cc1cccs1 (configuration not stated) do in these assays?
Cav32 inh: -5.8*; Measles CPE: 2; PTK2B oligo ant: -0.77; Phagocytosis inh: 0; hDAT+cocaine: 1.4; Rev-RRE block: 13

How did CN1CCN(c2ccc([N+](=O)[O-])cc2/C=N/NC(=O)c2ccc(F)cc2)CC1 do in these assays?
Measles CPE: 7; PTK2B oligo ant: 0.45; Phagocytosis inh: -1; Rev-RRE block: 2

Results for O=[N+]([O-])c1ccc(C2CCCC/C2=N/OCc2ccc(F)cc2)c([N+](=O)[O-])c1 (configuration not stated) ?
Cav32 inh: -5.4*; Measles CPE: 4; PTK2B oligo ant: -0.02; hDAT+cocaine: -0.82; Rev-RRE block: 13

Results for CC(=O)Nc1ccc(SCC(=O)c2cc(C)n(C)c2C)cc1 ?
Cav32 inh: 0.25; Measles CPE: 46*; PTK2B oligo ant: 0.03; Phagocytosis inh: -2; hDAT+cocaine: 0.4; Rev-RRE block: 5

Results for CCN(CC)c1ccc(/C=C(\C#N)c2ccccn2)cc1 ?
Measles CPE: 6; Phagocytosis inh: 1

How did CC(=O)Nc1cccc(-c2nnc(SCc3ccccc3C#N)n2C)c1 do in these assays?
Cav32 inh: 1.9; Measles CPE: 3; PTK2B oligo ant: 0.02; Phagocytosis inh: 4; hDAT+cocaine: -0.46; Rev-RRE block: 2

Results for Cc1ccc(S(=O)(=O)CCSc2cccc(C(=O)Nc3ccccc3C(=O)O)c2)cc1 ?
Measles CPE: 37; PTK2B oligo ant: -2.4; Phagocytosis inh: -9

What do the screens show for `O=C1N/C(=N/NC(=O)c2cccc3ccccc23)S/C1=C\c1ccccc1OCc1ccccc1`?
Cav32 inh: -5.2*; Measles CPE: 14; PTK2B oligo ant: -3*; hDAT+cocaine: 1.2; Rev-RRE block: -2

What do the screens show for `CCOC(=O)c1oc2cc(O)ccc2c(=O)c1-c1ccccc1OC`?
Cav32 inh: 0.42; Measles CPE: 5; PTK2B oligo ant: -0.74; hDAT+cocaine: 0.91; Rev-RRE block: -3

How did COc1cc(N=c2c([N+](=O)[O-])nn(-c3ccc4c(c3)OCCO4)n2O)cc(OC)c1 do in these assays?
Measles CPE: 10

What do the screens show for `CCC(NC(=O)c1cccc(Cn2cc([N+](=O)[O-])cn2)c1)c1ccc(C(C)C)cc1` (configuration not stated)?
Cav32 inh: -4.3*; Measles CPE: 22; PTK2B oligo ant: -0.91; Phagocytosis inh: 0; hDAT+cocaine: -0.67; Rev-RRE block: 14

Results for CCOC(=O)c1oc2ccccc2c1CN1CCN(c2ccccc2)CC1 ?
Cav32 inh: -4.8*; Measles CPE: 26; PTK2B oligo ant: -0.56; Phagocytosis inh: 3; hDAT+cocaine: -0.74; Rev-RRE block: 2

What do the screens show for `Cc1cc(C)nc(NS(=O)(=O)c2ccc(N/C=C\C(=O)c3ccc(Cl)cc3)cc2)n1`?
Cav32 inh: 0.28; Measles CPE: 4; PTK2B oligo ant: 0.36; Phagocytosis inh: 2; hDAT+cocaine: 0.73; Rev-RRE block: -1

Results for NC1=C([N+](=O)[O-])C(c2ccc(F)cc2)C2=C(CCCC2=O)O1 (configuration not stated) ?
Measles CPE: 2; Phagocytosis inh: -3

Results for C=CCN1C(=O)C(Cc2ccc(OC)cc2)S/C1=N\N=C\c1cccs1 (configuration not stated) ?
Cav32 inh: -1.1; Measles CPE: 11; PTK2B oligo ant: -0.24; Phagocytosis inh: 0; hDAT+cocaine: 3*; Rev-RRE block: -2

What do the screens show for `CN1CCc2c(sc3c2C(=O)NC(c2ccc(-c4cccc(Cl)c4)o2)N3)C1` (configuration not stated)?
hDAT+cocaine: 0.061

What do the screens show for `Cc1snc(S(=O)(=O)/C(C#N)=N\Nc2ccccc2)c1C#N`?
Cav32 inh: 0.39; Measles CPE: 3; PTK2B oligo ant: 0.1; Phagocytosis inh: -1; hDAT+cocaine: 0.16; Rev-RRE block: 4

What do the screens show for `Cc1ccc(-c2nn(-c3ccccc3)cc2CN(Cc2ccccc2)C(=O)c2ccco2)o1`?
Cav32 inh: -4*; Measles CPE: 12; PTK2B oligo ant: 0.45; Phagocytosis inh: -2; hDAT+cocaine: -1.2; Rev-RRE block: -7
